This note sets out measurements from paper PMC7254033 (Saudi Journal of Biological Sciences, 2019).

The test system of assay [1] is Candida albicans NR-29450. Briefly: Anti-yeast activity, CLSI M27-A3 microdilution MIC. The assay is classed as cell-based. Conditions: NR29450, 48 h, read-out: Antifungal activity Minimal Inhibitory Concentrations, C. albicans. The method in brief: (§1)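 Broth microdilution per CLSI M27-A3 in RPMI 1640 with two-fold serial dilutions over ten concentrations, alongside fluconazole reference dilutions. Strains were kept on agar slopes at 4 °C and subcultured for 48 h before each run. Inoculum was standardized at 2.50 × 10^3 cells/mL, with a blank sterility column. Plates were incubated 48 h at 37 °C. MIC was the lowest concentration with no visible turbidity. Tested in triplicate.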
For orientation: Dilution methods test growth across graded concentrations, often in twofold steps.

Assay [2] is described as follows: DPPH radical scavenging activity. Conditions: 30 mins in the dark, absorbance at 517 nm. The method in brief:
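DPPH was made up at 0.02% in methanol ([…]), stored closed away from light and heat. Serial dilutions of test compound were mixed with the DPPH solution to eight final two-fold concentrations, with ascorbic acid treated identically as positive control. Mixtures stood 30 min in the dark at room temperature. Absorbance at 517 nm was read against blank. % scavenging = (Ao − As)/Ao × 100, and IC50 was deduced from it. Triplicate.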
For orientation: DPPH is a stable violet radical that fades when it is reduced.

Assay [3] relates to Candida krusei ATCC 6258. Briefly: Anti-yeast activity, CLSI M27-A3 microdilution MIC. The following applies: for Antifungal activity, folds less than fuconazole: strain not given, fits C. krusei of Table 3. The class given is cell-based. The method in brief:
as §1

In assay [4] the test system is Candida glabrata isolate. The assay can be described thus: Anti-yeast activity, CLSI M27-A3 microdilution MIC. The class given is cell-based. The following applies: 48 h, 37 °C. The method in brief: as §1
Assay [5] concerns zymosan stimulated human whole blood phagocytes. The assay can be described thus: Oxidative burst assay. The assay is classed as cell-based. Conditions: read-out: ROS Inhibition (IC50 µg/mL). The method in brief:
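Diluted human whole blood phagocytes were stimulated with zymosan and intracellular ROS measured by luminol-enhanced chemiluminescence. Test compound was given at three concentrations (1, 10 and 100), with ibuprofen as standard anti-inflammatory drug. IC50 was derived.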

Values after ≈ are worked out from the molar mass of the structure shown. Marks after values point to notes of the source that are not given here.

Turning to `C=C(C)[C@@H]1CC[C@]2(C)CC[C@]3(C)[C@H](CC[C@@H]4[C@@]5(C)CCC(=O)C(C)(C)[C@@H]5CC[C@]43C)[C@@H]12` [Compound 10, lupenone], the MIC in assay [1] is 500 µg/mL (≈ 1180 µM). Further, in assay [2], the “DPPH radical scavenging activity IC50” value is “˃1000 µg/mL”.
As to `OC(Cn1cncn1)(Cn1cncn1)c1ccc(F)cc1F` [Fluconazol, fluconazole, reference compound], the “Antifungal activity Minimal Inhibitory Concentrations, C. krusei” value in assay [3] (48 h, 37 °C) worked out at 50 µg/mL. Besides, the “Antifungal activity Minimal Inhibitory Concentrations, C. glabrata” value in assay [4] was found to be 50 µg/mL.
In the case of `CC(C)Cc1ccc(C(C)C(=O)O)cc1` (centres unmarked) [Ibuprofen], the IC50 in assay [5] was found to be 11.2 ± 1.9 µg/mL (≈ 54.3 µM).
With `C=C(C)[C@@H]1CC[C@]2(C(=O)O)CC[C@]3(C)[C@H](CC[C@@H]4[C@@]5(C)CC[C@H](O)C(C)(C)[C@@H]5CC[C@]43C)[C@@H]12` [Compound 8, betulinic acid], the MIC in assay [1] is 500 µg/mL (≈ 1090 µM). For the same molecule, the “Antifungal activity, folds less than fuconazole” value in assay [3] is on record as 5 folds. In assay [2], the “DPPH radical scavenging activity IC50” value is “˃1000 µg/mL”.
For `O=C1O[C@H]([C@@H](O)CO)C(O)=C1O` [Vitamin C, ascorbic acid, reference compound], the “DPPH radical scavenging activity IC50” value in assay [2] is on record as 3.343 ± 0.271^a µg/mL.
For the molecule `C=C(C)[C@@H]1CC[C@]2(C)CC[C@]3(C)[C@H](CC[C@@H]4[C@@]5(C)CC[C@H](O)C(C)(C)[C@@H]5CC[C@]43C)[C@@H]12` [Compound 7, lupeol], the MIC in assay [1] is 500 µg/mL (≈ 1170 µM). Also, in assay [3], the “Antifungal activity, folds less than fuconazole” value was 5 folds. Also, the “DPPH radical scavenging activity IC50” value in assay [2] is reported as “˃1000 µg/mL”.
For the molecule `CC1(C)CC[C@]2(C(=O)O)CC[C@]3(C)C(=CC[C@@H]4[C@@]5(C)CC[C@H](O)C(C)(C)[C@@H]5CC[C@]43C)[C@@H]2C1` [Compound 5, oleanolic acid], in assay [1], the MIC worked out at 500 µg/mL (≈ 1090 µM). Besides, the “DPPH radical scavenging activity IC50” value in assay [2] is “˃1000 µg/mL”.
